Common to all, as to format: biochemical
Assay [1] addresses T1, PTPD2 (Homo sapiens, UniProt Q15678).
T1 sequence (Q15678 876-1187): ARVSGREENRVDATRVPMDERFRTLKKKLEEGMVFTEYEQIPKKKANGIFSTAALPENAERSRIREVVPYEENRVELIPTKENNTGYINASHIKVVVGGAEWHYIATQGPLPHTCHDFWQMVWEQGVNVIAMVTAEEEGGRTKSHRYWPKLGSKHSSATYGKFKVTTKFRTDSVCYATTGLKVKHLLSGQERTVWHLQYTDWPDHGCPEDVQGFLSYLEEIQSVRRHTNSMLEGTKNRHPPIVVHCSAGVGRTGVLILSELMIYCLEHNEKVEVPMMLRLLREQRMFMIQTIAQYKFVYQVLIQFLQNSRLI
Put plainly: PTP assay, PTPD2. Particulars: for Km / kcat / kcat/KM x10^6: catalytic domain, 100 mM HEPES pH 7.4, monitored at 282 nm. Summed up: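 His-tagged catalytic domains were made in E. coli: PTPD2 aa 876–1187 and PTPRC aa 620–1236 with N-terminal tags, PTPD1 aa 875–1174 and SHP-2 aa 199–593 with C-terminal tags. Enzyme was added at 0.5–20000 nM final. A282 (Δε 1102 M−1 cm−1) was followed. Constants came from Michaelis–Menten fits of initial rates (<60 s), or from fits of progress curves run to substrate depletion.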

For assay [2], the target named is T2, PTPRO (Homo sapiens, UniProt Q16827).
T2 sequence (Q16827 938-1195 limits assumed): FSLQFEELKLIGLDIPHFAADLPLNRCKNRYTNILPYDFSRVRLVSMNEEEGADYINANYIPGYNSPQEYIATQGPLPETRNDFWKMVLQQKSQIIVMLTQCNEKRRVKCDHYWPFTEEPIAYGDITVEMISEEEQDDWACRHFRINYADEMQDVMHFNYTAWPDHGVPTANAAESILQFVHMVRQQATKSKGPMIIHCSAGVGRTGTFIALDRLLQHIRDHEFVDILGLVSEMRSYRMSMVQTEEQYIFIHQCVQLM
Put plainly: PTP assay, PTPRO. Conditions: for Km / kcat / kcat/KM x10^6: catalytic domain, 100 mM HEPES pH 7.4, monitored at 282 nm.

The target in assay [3] is T3, PTPH1 (Homo sapiens, UniProt P26045).
T3 sequence (P26045 628-909): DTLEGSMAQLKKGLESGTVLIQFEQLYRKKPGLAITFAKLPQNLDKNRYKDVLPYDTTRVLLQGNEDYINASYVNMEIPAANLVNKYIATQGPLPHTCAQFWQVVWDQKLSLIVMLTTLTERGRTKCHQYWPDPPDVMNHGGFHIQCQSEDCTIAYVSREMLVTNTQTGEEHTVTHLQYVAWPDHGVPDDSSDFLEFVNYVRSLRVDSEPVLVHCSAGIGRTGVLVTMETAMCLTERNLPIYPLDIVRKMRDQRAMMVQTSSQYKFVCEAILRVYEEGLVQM
The experiment in a line: PTP assay, PTPH1. Conditions: for Km / kcat / kcat/KM x10^6: catalytic domain, 100 mM HEPES pH 7.4, monitored at 282 nm.

Assay [4] addresses T4, PTP-PEST (Homo sapiens, UniProt Q05209).
T4 sequence (Q05209 5-300): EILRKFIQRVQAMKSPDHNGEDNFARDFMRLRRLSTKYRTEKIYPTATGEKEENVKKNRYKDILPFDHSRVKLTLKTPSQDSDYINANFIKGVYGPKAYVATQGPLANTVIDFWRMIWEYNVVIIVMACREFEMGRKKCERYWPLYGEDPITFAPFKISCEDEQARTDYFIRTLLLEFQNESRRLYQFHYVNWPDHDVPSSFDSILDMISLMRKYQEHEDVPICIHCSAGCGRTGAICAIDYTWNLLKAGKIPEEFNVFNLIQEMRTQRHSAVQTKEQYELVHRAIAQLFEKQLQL
Put plainly: PTP assay with pY peptide substrates, PTP-PEST. Conditions: for Km / kcat / kcat/KM x10^6: catalytic domain, 100 mM HEPES pH 7.4, monitored at 282 nm.

Assay [5] concerns the target T5, PTPRD (Homo sapiens, UniProt P23468).
T5 sequence (P23468 1299-1899): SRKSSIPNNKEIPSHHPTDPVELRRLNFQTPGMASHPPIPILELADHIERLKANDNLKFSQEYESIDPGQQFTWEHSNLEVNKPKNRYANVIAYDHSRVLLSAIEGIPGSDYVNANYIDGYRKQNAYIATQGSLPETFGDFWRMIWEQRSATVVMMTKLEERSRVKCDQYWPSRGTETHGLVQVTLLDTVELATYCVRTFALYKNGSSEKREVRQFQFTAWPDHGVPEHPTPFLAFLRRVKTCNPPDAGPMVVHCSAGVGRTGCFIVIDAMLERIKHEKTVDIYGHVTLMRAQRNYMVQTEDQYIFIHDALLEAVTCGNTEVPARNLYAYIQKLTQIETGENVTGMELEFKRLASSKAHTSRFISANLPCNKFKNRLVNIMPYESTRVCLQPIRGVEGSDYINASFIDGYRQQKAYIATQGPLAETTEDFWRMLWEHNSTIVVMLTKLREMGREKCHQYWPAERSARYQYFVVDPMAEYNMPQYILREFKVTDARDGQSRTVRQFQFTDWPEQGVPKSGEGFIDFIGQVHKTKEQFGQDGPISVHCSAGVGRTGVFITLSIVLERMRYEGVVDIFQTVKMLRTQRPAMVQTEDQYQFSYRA
The experiment in a line: PTP assay, PTPRD.

The target in assay [6] is T6, HePTP (Homo sapiens, UniProt P35236).
T6 sequence (P35236 43-356): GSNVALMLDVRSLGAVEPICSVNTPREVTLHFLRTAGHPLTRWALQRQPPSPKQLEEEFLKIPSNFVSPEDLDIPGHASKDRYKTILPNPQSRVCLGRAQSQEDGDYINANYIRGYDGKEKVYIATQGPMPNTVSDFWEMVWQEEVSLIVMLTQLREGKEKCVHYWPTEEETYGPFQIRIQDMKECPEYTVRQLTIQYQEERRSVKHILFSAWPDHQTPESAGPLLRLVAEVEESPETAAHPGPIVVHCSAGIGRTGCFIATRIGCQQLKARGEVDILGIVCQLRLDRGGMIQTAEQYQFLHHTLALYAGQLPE
Put plainly: PTP assay, HePTP.

The mark [7] stands for this setting: kcat/KM of neutral peptide over basic Ac-YRKRFpYRYKF-NH2.
The mark [8] stands for this setting: catalytic domain, 100 mM HEPES pH 7.4, monitored at 282 nm.
The mark [9] stands for this setting: kcat/KM of acidic peptide over basic Ac-YRKRFpYRYKF-NH2.
The mark [10] stands for this setting: kcat/KM of acidic peptide over neutral Ac-SASASpYSASA-NH2.

Take Ac-SASASpYSASA-NH2: the Michaelis-Menten constant (Km) in assay [1] is 9.4 ± 0.4 µM; in assay [2] it was 250 ± 10 µM; in assay [3] it was 5.8 ± 0.7 µM; in assay [4], 800 ± 10 µM. The kcat in assay [1] was 0.12 ± 0.006 s⁻¹; in assay [2], 240 ± 8 s⁻¹; in assay [3], 2.5 ± 0.2 s⁻¹; in assay [4], 160 ± 2 s⁻¹. Further, the “kcat/KM x10^6” value is 0.013 x10^6 M^−1 s^−1 in assay [1]; 0.94 x10^6 M^−1 s^−1 in assay [2]; 0.44 x10^6 M^−1 s^−1 in assay [3]; 0.20 x10^6 M^−1 s^−1 in assay [4]; 0.00068 x10^6 M^−1 s^−1 in assay [5] (setting [8]); 0.0006 x10^6 M^−1 s^−1 in assay [6] (setting [8]). Moreover, the “Neutral/Basic ratio of kcat/KM values” in assay [1] (setting [7]) is 160; in assay [2] (setting [7]), 18; in assay [5] (setting [7]), 1.
With Ac-YDEDFpYDYEF-NH2, the Km was 0.7 ± 0.09 µM in assay [1]; 5.7 ± 0.8 µM in assay [2]; 0.28 ± 0.02 µM in assay [3]; 2.2 ± 0.5 µM in assay [4]; greater than 60 µM in assay [5] (setting [8]); 280 ± 25 µM in assay [6] (setting [8]). Besides, the kcat in assay [1] was 0.073 ± 0.003 s⁻¹; in assay [2], 200 ± 10 s⁻¹; in assay [3], 2.4 ± 0.06 s⁻¹; in assay [4], 470 ± 10 s⁻¹; in assay [5] (setting [8]), greater than 0.86 s⁻¹; in assay [6] (setting [8]) it was 7.0 ± 0.3 s⁻¹. In addition, the “kcat/KM x10^6” value in assay [1] is listed as 0.11 x10^6 M^−1 s^−1; in assay [2] it was 35 x10^6 M^−1 s^−1; in assay [3], 8.8 x10^6 M^−1 s^−1; in assay [4], 220 x10^6 M^−1 s^−1; in assay [5] (setting [8]), 0.014 x10^6 M^−1 s^−1; in assay [6] (setting [8]) it was 0.025 x10^6 M^−1 s^−1. Besides, the “Acidic/Basic ratio of kcat/KM values” in assay [1] (setting [9]) worked out at 1300; in assay [2] (setting [9]), 660; in assay [3] (setting [9]), 2600; in assay [4] (setting [9]), 150000; in assay [5] (setting [9]), 21; in assay [6] (setting [9]) it was 2500. The “Acidic/Neutral ratio of kcat/KM values” in assay [1] (setting [10]) was determined as 8; in assay [2] (setting [10]), 37; in assay [3] (setting [10]), 20; in assay [4] (setting [10]) it was 1100; in assay [5] (setting [10]) it was 21; in assay [6] (setting [10]) it was 42.
Consider Ac-YRKRFpYRYKF-NH2, for which the “kcat/KM x10^6” value in assay [1] was 0.000082 x10^6 M^−1 s^−1; in assay [2], 0.053 x10^6 M^−1 s^−1; in assay [3], 0.0033 x10^6 M^−1 s^−1; in assay [4] it was 0.0015 x10^6 M^−1 s^−1; in assay [5] (setting [8]) it was 0.0007 x10^6 M^−1 s^−1; in assay [6] (setting [8]) it was 0.000010 x10^6 M^−1 s^−1.

Values taken from publication PMC3954597 (Biochemistry, 2014).
